Values after ≈ are worked out from the molar mass of the structure shown.
Assays:
Format in all cases: functional
Streptococcus pneumoniae [1] = assay: Antimicrobial activity against penicillin-susceptible Streptococcus pneumoniae by agar dilution method
Streptococcus pneumoniae [2] = assay: Antimicrobial activity against penicillin-intermediate Streptococcus pneumoniae by agar dilution method
Streptococcus pneumoniae [3] = assay: Antimicrobial activity against penicillin-resistant Streptococcus pneumoniae by agar dilution method
Procedure, shortened: (§1)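 Agar dilution MIC on Mueller-Hinton agar with 5% sheep blood, inocula 10^4 CFU/spot; amoxicillin-clavulanate combined 1:2; S. pneumoniae ATCC 49619 quality control each run.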

Streptococcus pneumoniae [4] = assay: Antimicrobial activity against Streptococcus pneumoniae 19A by agar dilution method; procedure, shortened: as §1
Streptococcus pneumoniae [5] = assay: Antimicrobial activity against Streptococcus pneumoniae 1 by time-kill analysis
Procedure, shortened: (§2)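 Time-kill in cation-adjusted Mueller-Hinton broth with 5% lysed horse blood; inocula 5 × 105 to 5 × 10^6 CFU/ml; drugs at MIC, 2× and 4× MIC; 35°C shaking water bath; viable counts at 0, 3, 6, 12 and 24 h. Bactericidal if ≥3 log10 CFU/ml (99.9%) reduction from original inoculum; 90% and 99% killing also scored.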

Streptococcus pneumoniae [6] = assay: Antimicrobial activity against Streptococcus pneumoniae 2 by time-kill analysis
Procedure, shortened: as §2, with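 “12,” for “12 and”, “=” for “if”, “drop” for “reduction”, “90%/99%/99.9%” for “90% and 99%”, “scored per strain.” for “also scored.”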

Streptococcus pneumoniae [7] = assay: Antimicrobial activity against Streptococcus pneumoniae 3 by time-kill analysis
Procedure, shortened: as §2, with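 “12,” for “12 and”, “=” for “if”, “drop” for “reduction”, “90%/99%/99.9%” for “90% and 99%”, “scored per strain.” for “also scored.”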

Streptococcus pneumoniae [8] = assay: Antimicrobial activity against Streptococcus pneumoniae 4 by time-kill analysis
Procedure, shortened: as §2, with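 “12,” for “12 and”, “=” for “if”, “drop” for “reduction”, “90%/99%/99.9%” for “90% and 99%”, “scored per strain.” for “also scored.”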

Streptococcus pneumoniae [9] = assay: Antimicrobial activity against Streptococcus pneumoniae 5 by time-kill analysis; procedure, shortened: as §2
Streptococcus pneumoniae [10] = assay: Antimicrobial activity against Streptococcus pneumoniae 6 by time-kill analysis
Procedure, shortened: as §2, with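 “12,” for “12 and”, “=” for “if”, “drop” for “reduction”, “90%/99%/99.9%” for “90% and 99%”, “scored per strain.” for “also scored.”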

Streptococcus pneumoniae [11] = assay: Antimicrobial activity against Streptococcus pneumoniae 7 by time-kill analysis
Procedure, shortened: as §2, with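 “12,” for “12 and”, “=” for “if”, “drop” for “reduction”, “90%/99%/99.9%” for “90% and 99%”, “scored per strain.” for “also scored.”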

Streptococcus pneumoniae [12] = assay: Antimicrobial activity against Streptococcus pneumoniae 8 by time-kill analysis
Procedure, shortened: as §2, with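 “12,” for “12 and”, “=” for “if”, “drop” for “reduction”, “90%/99%/99.9%” for “90% and 99%”, “scored per strain.” for “also scored.”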

Streptococcus pneumoniae [13] = assay: Antimicrobial activity against Streptococcus pneumoniae 9 by time-kill analysis; procedure, shortened: as §2
Streptococcus pneumoniae [14] = assay: Antimicrobial activity against Streptococcus pneumoniae 10 by time-kill analysis
Procedure, shortened: as §2, with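 “12,” for “12 and”, “=” for “if”, “drop” for “reduction”, “90%/99%/99.9%” for “90% and 99%”, “scored per strain.” for “also scored.”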

Streptococcus pneumoniae [15] = assay: Antimicrobial activity against Streptococcus pneumoniae 11 by time-kill analysis
Procedure, shortened: as §2, with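 “12,” for “12 and”, “=” for “if”, “drop” for “reduction”, “90%/99%/99.9%” for “90% and 99%”, “scored per strain.” for “also scored.”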

Streptococcus pneumoniae [16] = assay: Antimicrobial activity against Streptococcus pneumoniae 12 by time-kill analysis
Procedure, shortened: as §2, with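 “12,” for “12 and”, “=” for “if”, “drop” for “reduction”, “90%/99%/99.9%” for “90% and 99%”, “scored per strain.” for “also scored.”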

Streptococcus pneumoniae [17] = assay: Antimicrobial activity against Streptococcus pneumoniae isolate 24 by agar dilution method
Streptococcus pneumoniae [18] = assay: Antimicrobial activity against Streptococcus pneumoniae isolate 33 by agar dilution method; procedure, shortened: as §1
Streptococcus pneumoniae [19] = assay: Antimicrobial activity against Streptococcus pneumoniae isolate 37 by agar dilution method; procedure, shortened: as §1
Streptococcus pneumoniae [20] = assay: Antimicrobial activity against Streptococcus pneumoniae isolate 1055 by agar dilution method
Streptococcus pneumoniae [21] = assay: Antimicrobial activity against Streptococcus pneumoniae isolate 1146 by agar dilution method; procedure, shortened: as §1
Streptococcus pneumoniae [22] = assay: Antimicrobial activity against Streptococcus pneumoniae isolate 1147 by agar dilution method; procedure, shortened: as §1
Streptococcus pneumoniae [23] = assay: Antimicrobial activity against Streptococcus pneumoniae isolate 1384 by agar dilution method; procedure, shortened: as §1
Streptococcus pneumoniae [24] = assay: Antimicrobial activity against Streptococcus pneumoniae isolate 1394 by agar dilution method
Streptococcus pneumoniae [25] = assay: Antimicrobial activity against Streptococcus pneumoniae isolate 1397 by agar dilution method; procedure, shortened: as §1
Streptococcus pneumoniae [26] = assay: Antimicrobial activity against Streptococcus pneumoniae isolate 1424 by agar dilution method; procedure, shortened: as §1
Streptococcus pneumoniae [27] = assay: Antimicrobial activity against Streptococcus pneumoniae isolate 1564 by agar dilution method
Streptococcus pneumoniae [28] = assay: Antimicrobial activity against Streptococcus pneumoniae isolate 2617 by agar dilution method; procedure, shortened: as §1
Streptococcus pneumoniae [29] = assay: Antimicrobial activity against Streptococcus pneumoniae isolate 2686 by agar dilution method; procedure, shortened: as §1
Streptococcus pneumoniae [30] = assay: Antimicrobial activity against Streptococcus pneumoniae isolate 2688 by agar dilution method; procedure, shortened: as §1
Streptococcus pneumoniae [31] = assay: Antimicrobial activity against Streptococcus pneumoniae isolate 2874 by agar dilution method; procedure, shortened: as §1
Streptococcus pneumoniae [32] = assay: Antimicrobial activity against Streptococcus pneumoniae isolate 2880 by agar dilution method; procedure, shortened: as §1
Streptococcus pneumoniae [33] = assay: Antimicrobial activity against Streptococcus pneumoniae isolate 3260 by agar dilution method
Streptococcus pneumoniae [34] = assay: Antimicrobial activity against Streptococcus pneumoniae isolate 3263 by agar dilution method
Streptococcus pneumoniae [35] = assay: Antimicrobial activity against Streptococcus pneumoniae isolate 3275 by agar dilution method; procedure, shortened: as §1
Streptococcus pneumoniae [36] = assay: Antimicrobial activity against Streptococcus pneumoniae isolate 3282 by agar dilution method
Streptococcus pneumoniae [37] = assay: Antimicrobial activity against Streptococcus pneumoniae isolate 3346 by agar dilution method
Streptococcus pneumoniae [38] = assay: Antimicrobial activity against Streptococcus pneumoniae isolate 3374 by agar dilution method; procedure, shortened: as §1
Streptococcus pneumoniae [39] = assay: Antimicrobial activity against Streptococcus pneumoniae isolate 3412 by agar dilution method; procedure, shortened: as §1
Streptococcus pneumoniae [40] = assay: Antimicrobial activity against Streptococcus pneumoniae isolate 3455 by agar dilution method
Streptococcus pneumoniae [41] = assay: Antimicrobial activity against Streptococcus pneumoniae isolate 3458 by agar dilution method
Streptococcus pneumoniae [42] = assay: Antimicrobial activity against Streptococcus pneumoniae isolate 3481 by agar dilution method; procedure, shortened: as §1
Streptococcus pneumoniae [43] = assay: Antimicrobial activity against Streptococcus pneumoniae isolate 3587 by agar dilution method
Streptococcus pneumoniae [44] = assay: Antimicrobial activity against Streptococcus pneumoniae isolate 3681 by agar dilution method; procedure, shortened: as §1
Streptococcus pneumoniae [45] = assay: Antimicrobial activity against Streptococcus pneumoniae isolate 3791 by agar dilution method; procedure, shortened: as §1
Streptococcus pneumoniae [46] = assay: Antimicrobial activity against Streptococcus pneumoniae isolate 4747 by agar dilution method; procedure, shortened: as §1
Streptococcus pneumoniae [47] = assay: Antimicrobial activity against Streptococcus pneumoniae isolate 4755 by agar dilution method; procedure, shortened: as §1

Which MIC50 (Streptococcus pneumoniae [1]) does the source give for `C[C@@H](O)[C@H]1C(=O)N2C(C(=O)O)=C(S[C@@H]3CN[C@H](C(=O)N(C)C)C3)[C@H](C)[C@H]12` [MEROPENEM] here?
The MIC50 was 0.016 µg/mL (≈ 0.0417 µM).

And the MIC90 (Streptococcus pneumoniae [1])?
The MIC90 was 0.016 µg/mL (≈ 0.0417 µM).

And the MIC50 (Streptococcus pneumoniae [2])?
The MIC50 was 0.06 µg/mL (≈ 0.156 µM).

What about the MIC90 (Streptococcus pneumoniae [2]) of the same compound?
Its MIC90 is 0.25 µg/mL (≈ 0.652 µM).

And the MIC50 (Streptococcus pneumoniae [3])?
Its MIC50 is 0.5 µg/mL (≈ 1.3 µM).

What about the MIC90 (Streptococcus pneumoniae [3]) of the same compound?
Its MIC90 is 0.5 µg/mL (≈ 1.3 µM).

And the MIC50 (Streptococcus pneumoniae [4])?
Its MIC50 is 1 µg/mL (≈ 2.61 µM).

And the MIC90 (Streptococcus pneumoniae [4])?
Its MIC90 is 1 µg/mL (≈ 2.61 µM).

And the MIC (Streptococcus pneumoniae [5])?
Its MIC is 0.016 µg/mL (≈ 0.0417 µM).

And the MIC (Streptococcus pneumoniae [6])?
Its MIC is 0.008 µg/mL (≈ 0.0209 µM).

And the MIC (Streptococcus pneumoniae [7])?
Its MIC is 0.25 µg/mL (≈ 0.652 µM).

And the MIC (Streptococcus pneumoniae [8])?
Its MIC is 0.5 µg/mL (≈ 1.3 µM).

What about the MIC (Streptococcus pneumoniae [9]) of the same compound?
Its MIC is 2 µg/mL (≈ 5.22 µM).

And the MIC (Streptococcus pneumoniae [10])?
The MIC was 0.12 µg/mL (≈ 0.313 µM).

And the MIC (Streptococcus pneumoniae [11])?
The MIC was 1 µg/mL (≈ 2.61 µM).

And the MIC (Streptococcus pneumoniae [12])?
The MIC was 1 µg/mL (≈ 2.61 µM).

And the MIC (Streptococcus pneumoniae [13])?
Its MIC is 0.12 µg/mL (≈ 0.313 µM).

What about the MIC (Streptococcus pneumoniae [14]) of the same compound?
Its MIC is 0.06 µg/mL (≈ 0.156 µM).

What about the MIC (Streptococcus pneumoniae [15]) of the same compound?
The MIC was 1 µg/mL (≈ 2.61 µM).

What about the MIC (Streptococcus pneumoniae [16]) of the same compound?
The MIC was 0.5 µg/mL (≈ 1.3 µM).

And the MIC (Streptococcus pneumoniae [17])?
The MIC was 0.5 µg/mL (≈ 1.3 µM).

What about the MIC (Streptococcus pneumoniae [18]) of the same compound?
Its MIC is 1 µg/mL (≈ 2.61 µM).

What about the MIC (Streptococcus pneumoniae [19]) of the same compound?
Its MIC is 1 µg/mL (≈ 2.61 µM).

What about the MIC (Streptococcus pneumoniae [20]) of the same compound?
Its MIC is 0.5 µg/mL (≈ 1.3 µM).

And the MIC (Streptococcus pneumoniae [21])?
The MIC was 1 µg/mL (≈ 2.61 µM).

What about the MIC (Streptococcus pneumoniae [22]) of the same compound?
The MIC was 2 µg/mL (≈ 5.22 µM).

And the MIC (Streptococcus pneumoniae [23])?
The MIC was 0.25 µg/mL (≈ 0.652 µM).

And the MIC (Streptococcus pneumoniae [24])?
The MIC was 0.5 µg/mL (≈ 1.3 µM).

What about the MIC (Streptococcus pneumoniae [25]) of the same compound?
The MIC was 0.5 µg/mL (≈ 1.3 µM).

And the MIC (Streptococcus pneumoniae [26])?
Its MIC is 0.5 µg/mL (≈ 1.3 µM).

What about the MIC (Streptococcus pneumoniae [27]) of the same compound?
The MIC was 0.125 µg/mL (≈ 0.326 µM).

And the MIC (Streptococcus pneumoniae [28])?
The MIC was 0.25 µg/mL (≈ 0.652 µM).

And the MIC (Streptococcus pneumoniae [29])?
The MIC was 0.5 µg/mL (≈ 1.3 µM).

And the MIC (Streptococcus pneumoniae [30])?
The MIC was 0.5 µg/mL (≈ 1.3 µM).

What about the MIC (Streptococcus pneumoniae [31]) of the same compound?
Its MIC is 1 µg/mL (≈ 2.61 µM).

What about the MIC (Streptococcus pneumoniae [32]) of the same compound?
Its MIC is 0.5 µg/mL (≈ 1.3 µM).

What about the MIC (Streptococcus pneumoniae [33]) of the same compound?
Its MIC is 0.25 µg/mL (≈ 0.652 µM).

And the MIC (Streptococcus pneumoniae [34])?
The MIC was 0.25 µg/mL (≈ 0.652 µM).

And the MIC (Streptococcus pneumoniae [35])?
Its MIC is 0.125 µg/mL (≈ 0.326 µM).

What about the MIC (Streptococcus pneumoniae [36]) of the same compound?
Its MIC is 0.25 µg/mL (≈ 0.652 µM).

And the MIC (Streptococcus pneumoniae [37])?
The MIC was 0.25 µg/mL (≈ 0.652 µM).

What about the MIC (Streptococcus pneumoniae [38]) of the same compound?
Its MIC is 0.25 µg/mL (≈ 0.652 µM).

And the MIC (Streptococcus pneumoniae [39])?
The MIC was 0.25 µg/mL (≈ 0.652 µM).

What about the MIC (Streptococcus pneumoniae [40]) of the same compound?
Its MIC is 1 µg/mL (≈ 2.61 µM).

And the MIC (Streptococcus pneumoniae [41])?
Its MIC is 1 µg/mL (≈ 2.61 µM).

What about the MIC (Streptococcus pneumoniae [42]) of the same compound?
The MIC was 0.25 µg/mL (≈ 0.652 µM).

And the MIC (Streptococcus pneumoniae [43])?
Its MIC is 0.5 µg/mL (≈ 1.3 µM).

And the MIC (Streptococcus pneumoniae [44])?
Its MIC is 0.25 µg/mL (≈ 0.652 µM).

What about the MIC (Streptococcus pneumoniae [45]) of the same compound?
Its MIC is 0.25 µg/mL (≈ 0.652 µM).

What about the MIC (Streptococcus pneumoniae [46]) of the same compound?
Its MIC is 0.25 µg/mL (≈ 0.652 µM).

And the MIC (Streptococcus pneumoniae [47])?
Its MIC is 0.25 µg/mL (≈ 0.652 µM).

Reference: ChEMBL document CHEMBL1649446, “Comparative antipneumococcal activities of sulopenem and other drugs” (2009)
